Among the data in ChEMBL document CHEMBL3097997, “Synthesis and anticancer activities of thieno[3,2-d]pyrimidines as novel HDAC inhibitors” (Bioorg Med Chem, 2014) are IC50, inhibition and Activity values, retold here.

What is called IC50 is the concentration needed to halve the response being measured. A lower IC50 goes with greater potency in that assay. In general, inhibition refers to the percentage by which the read-out fell short of the control. Read a high inhibition as strong suppression.

The structures appear in SMILES notation.

One assay concerns MCF7. In words: Antiproliferative activity against human MCF7 cells after 72 hrs by MTT assay. The assay is classed as functional, cell-based. To be noted: MCF7, 72 h. For orientation: Tetrazolium assays rely on reduction of a dye to a coloured formazan, in cell work by metabolically active cells.
In a further assay the test system is HeLa. The experiment in a line: Antiproliferative activity against human HeLa cells after 72 hrs by MTT assay. The assay is classed as functional, cell-based.
Assay [1] deals with HCT-116. The experiment in a line: Antiproliferative activity against human HCT116 cells after 72 hrs by MTT assay. To be noted: HCT-116, 72 h. The assay is classed as functional, cell-based.
Assay [2] addresses Histone deacetylase (Homo sapiens) (UniProt Q13547+O15379+Q9UBN7+Q92769+Q9UQL6+Q8WUI4+Q9BY41+Q96DB2+P56524+Q9UKV0+Q969S8). To be noted: HeLa, at 1 µM.
A further assay has as its target Histone deacetylase. The experiment in a line: Inhibition of HDAC in human HeLa cell nuclear extract using fluor de Lys as substrate after 15 mins by fluorimetric analysis. Type of assay: protein assay. The essentials:
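Fluorimetric HDAC kit assay: HeLa nuclear extract (15 μL) combined with 10 μL of 5× compound, then 25 μL fluorogenic substrate added; deacetylation ran 15 min at room temperature and was stopped with TSA-containing developer. Fluorescence read after a further 15 min at excitation 360 nm, emission 460 nm.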

Assay [3] deals with HCT-116. The experiment in a line: Cell cycle arrest in human HCT116 cells assessed as accumulation at sub G1 phase after 24 hrs by propidium iodide staining-based flow cytometric analysis. Type of assay: functional. The gist of the method:
(§1)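 HCT-116 cells seeded at 2 × 10^5 per well in six-well plates, treated 24 h with compound at 2.5, 5 or 10 μM alongside untreated control, then harvested, fixed in cold 70% ethanol and stained with PI solution (final 50 μg/mL PI, 0.1 mg/mL RNase A, 0.05% Triton X-100) for 40 min at 37 °C. Phase distribution read by flow cytometry.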
(A flow cytometer gives signals particle by particle.)

The test system of assay [4] is HCT-116. The experiment in a line: Cell cycle arrest in human HCT116 cells assessed as accumulation at G2/M phase at 10 uM after 24 hrs by propidium iodide staining-based flow cytometric analysis (reference value: 15.6%). The assay is classed as functional. The gist of the method:
as §1

The subject of assay [5] is HCT-116. In words: Cell cycle arrest in human HCT116 cells assessed as accumulation at S phase at 10 uM after 24 hrs by propidium iodide staining-based flow cytometric analysis (reference value: 36.3%). The assay is classed as functional. The gist of the method:
as §1

In assay [6] the test system is HCT-116. The experiment in a line: Cell cycle arrest in human HCT116 cells assessed as accumulation at G1 phase at 10 uM after 24 hrs by propidium iodide staining-based flow cytometric analysis (reference value: 48.1%). The assay is classed as functional. The gist of the method:
as §1

The test system of assay [7] is HCT-116. The experiment in a line: Cell cycle arrest in human HCT116 cells assessed as accumulation at sub G1 phase at 10 uM after 24 hrs by propidium iodide staining-based flow cytometric analysis relative to control. The assay is classed as functional. The gist of the method:
as §1

The test system of assay [8] is HCT-116. The experiment in a line: Cell cycle arrest in human HCT116 cells assessed as accumulation at G2/M phase at 5 uM after 24 hrs by propidium iodide staining-based flow cytometric analysis (reference value: 15.6%). Type of assay: functional. The gist of the method: as §1
The subject of assay [9] is HCT-116. In words: Cell cycle arrest in human HCT116 cells assessed as accumulation at S phase at 5 uM after 24 hrs by propidium iodide staining-based flow cytometric analysis (reference value: 36.3%). Type of assay: functional. The essentials: as §1
Assay [10] has as its system HCT-116. In words: Cell cycle arrest in human HCT116 cells assessed as accumulation at G1 phase at 5 uM after 24 hrs by propidium iodide staining-based flow cytometric analysis (reference value: 48.1%). The assay is classed as functional. The essentials:
as §1

For assay [11], the system named is HCT-116. In words: Cell cycle arrest in human HCT116 cells assessed as accumulation at sub G1 phase at 5 uM after 24 hrs by propidium iodide staining-based flow cytometric analysis relative to control. Type of assay: functional. The essentials:
as §1

Assay [12] deals with HCT-116. In words: Cell cycle arrest in human HCT116 cells assessed as accumulation at G2/M phase at 2.5 uM after 24 hrs by propidium iodide staining-based flow cytometric analysis (reference value: 15.6%). The assay is classed as functional. The gist of the method:
as §1

Assay [13] has as its system HCT-116. In words: Cell cycle arrest in human HCT116 cells assessed as accumulation at S phase at 2.5 uM after 24 hrs by propidium iodide staining-based flow cytometric analysis (reference value: 36.3%). The assay is classed as functional. The gist of the method: as §1
Assay [14] has as its system HCT-116. The experiment in a line: Cell cycle arrest in human HCT116 cells assessed as accumulation at G1 phase at 2.5 uM after 24 hrs by propidium iodide staining-based flow cytometric analysis (reference value: 48.1%). Type of assay: functional. The gist of the method:
as §1

In assay [15] the test system is HCT-116. In words: Cell cycle arrest in human HCT116 cells assessed as accumulation at sub G1 phase at 2.5 uM after 24 hrs by propidium iodide staining-based flow cytometric analysis relative to control. The assay is classed as functional. The essentials:
as §1

On to `O=C(CCCCCCOc1ccc(-c2nc(N3CCOCC3)c3sccc3n2)cc1)NO`, for which the IC50 in the assay on MCF7 was 5.2 µM; with HeLa it was 3 µM; in the assay with HCT-116 [1], 5.5 µM. Also, the inhibition in assay [2] was found to be 61.7%.

In the case of `O=C(CCCCCCCOc1cccc(-c2nc(N3CCOCC3)c3sccc3n2)c1)NO`, the IC50 in the assay on MCF7 amounted to 11 µM; in the assay on HeLa, 11.9 µM; in the assay on HCT-116 [1] it was 6.1 µM; against Histone deacetylase, 0.61 µM. This compound also came in with an inhibition in [2] of 72%.

`O=C(CCCCCCCCOc1cccc(-c2nc(N3CCOCC3)c3sccc3n2)c1)NO`: the figures for the IC50 with MCF7, with HeLa and in the assay with HCT-116 [1] were above 20 µM, 20 µM and above 20 µM, respectively. In addition, the inhibition in [2] is 40.6%.

Consider `O=C(CCCCCOc1ccc(-c2nc(N3CCOCC3)c3sccc3n2)cc1)NO`, for which the results for the IC50 with MCF7, in the assay on HeLa and in the assay with HCT-116 [1] were above 20 µM, 12 µM and 14 µM, respectively. The compound also came in with an inhibition in assay [2] of 18.8%.

With `O=C(CCCCCCOc1cccc(-c2nc(N3CCOCC3)c3sccc3n2)c1)NO`, the Activity result in the assay on HCT-116 [3] is “Dose-dependent effect”; in the assay on HCT-116 [4], 26.5%; in the assay with HCT-116 [5] it was 20.8%; in the assay on HCT-116 [6], 50.3%; with HCT-116 [7], 44.5%; with HCT-116 [8] it was 31.4%. Further, the Activity is on record as 18.9% with HCT-116 [9]; 49.7% with HCT-116 [10]; 42.2% in the assay with HCT-116 [11]; 16.8% with HCT-116 [12]; 15.2% with HCT-116 [13]; 68.1% in the assay with HCT-116 [14]. In addition, the Activity in the assay with HCT-116 [15] was found to be 30.5%. In addition, the IC50 in the assay with MCF7 came out at 4.8 µM; with HeLa, 4 µM; in the assay with HCT-116 [1], 4 µM; against Histone deacetylase it was 0.38 µM. Moreover, the inhibition in assay [2] is 76.8%.

Take `O=C(CCCCCCCCOc1ccc(-c2nc(N3CCOCC3)c3sccc3n2)cc1)NO`: the IC50 in the assay on MCF7 turned out to be 18 µM; with HeLa, 19 µM; with HCT-116 [1], 10.1 µM. The compound further showed an inhibition in assay [2] of 25.4%.

As for `O=C(CCCCCOc1cccc(-c2nc(N3CCOCC3)c3sccc3n2)c1)NO`, the figures for the IC50 with MCF7, in the assay with HeLa and in the assay with HCT-116 [1] were 9.9 µM, 2.4 µM and 12.2 µM, respectively. This compound also came in with an inhibition in [2] of 18.7%.

As to `O=C(CCCCCCCOc1ccc(-c2nc(N3CCOCC3)c3sccc3n2)cc1)NO`, the IC50 in the assay with MCF7 worked out at 10 µM; with HeLa it was 7.4 µM; in the assay with HCT-116 [1] it was 2.9 µM; at Histone deacetylase, 0.49 µM. This compound also came in with an inhibition in assay [2] of 73.8%.
